Test results reported in ChEMBL document CHEMBL1131449, “4-(trans-4-Methylcyclohexyl)-4-oxobutyric acid (JTT-608). A new class of antidiabetic agent” (1998).
Calls of active or inactive are those of the source. The calls are words filed in the database; no cut-off is given here.

Columns and labels:
Rattus norvegicus [1] = experiment: Percent decrease of hyperglycemia at 30 min after glucose loading(1 g/kg ip) relative to vehicle control in rats at dose 100 mg/kg po.; format: functional; set-up: scale not given: the % may be the effect or the level left
Procedure, shortened: (§1)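 Normal rats, groups of four to six, fasted 16 h. Glucose given 1 g/kg ip, with oral vehicle or compound. Tail-vein blood glucose measured by the hexokinase method. Value is % reduction of hyperglycemia 30 min after the glucose load versus vehicle control. Dunnett's two-tailed test used.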

Rattus norvegicus [2] = experiment: Percent decrease of hyperglycemia at 30 min after glucose loading(1 g/kg ip) relative to vehicle control in rats at dose 30 mg/kg po; format: functional, organism-based; set-up: dose 30 mg/kg; procedure, shortened: as §1
Rattus norvegicus [3] = experiment: Percent decrease of hyperglycemia at 30 min after glucose loading(1 g/kg ip) relative to vehicle control in rats at dose 100 mg/kg po; format: functional, organism-based; set-up: dose 100 mg/kg; procedure, shortened: as §1
Rattus norvegicus [4] = experiment: Hypoglycemic activity in fasting rats at a dose of 30 mg/kg po; format: functional, organism-based; set-up: dose 30 mg/kg
Procedure, shortened: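 Normal rats, groups of four or five, fasted 16 h, then given vehicle or compound by mouth. Tail-vein blood sampled over 4 h for glucose (hexokinase method) and insulin (two-antibody radioimmunoassay). Comparison to vehicle control by Dunnett's two-tailed test.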

Rattus norvegicus [5] = experiment: Percent decrease of hyperglycemia at 30 min after glucose loading(1 g/kg ip) relative to vehicle control in rats at dose 10 mg/kg po; format: functional, organism-based; set-up: dose 10 mg/kg; procedure, shortened: as §1
Rattus norvegicus [6] = experiment: Percent decrease of hyperglycemia at 30 min after glucose loading(1 g/kg ip) relative to vehicle control in rats at dose 30 mg/kg po.; format: functional; set-up: scale not given: the % may be the effect or the level left; procedure, shortened: as §1
Rattus norvegicus [7] = experiment: Percent decrease of hyperglycemia at 30 min after glucose loading(1 g/kg ip) relative to vehicle control in rats at dose 10 mg/kg po.; format: functional; set-up: scale not given: the % may be the effect or the level left; procedure, shortened: as §1
Rattus norvegicus [8] = experiment: Percent decrease of hyperglycemia at 30 min after glucose loading(1 g/kg ip) relative to vehicle control in rats at dose 1 mg/kg po; format: functional, organism-based; set-up: dose 1 mg/kg; procedure, shortened: as §1
Rattus norvegicus [9] = experiment: Percent decrease of hyperglycemia at 30 min after glucose loading(1 g/kg ip) relative to vehicle control in rats at dose 3 mg/kg po.; format: functional; set-up: scale not given: the % may be the effect or the level left; procedure, shortened: as §1

CC1CCCC(C(=O)CCC(=O)O)C1 (centres undefined)
Effect (Rattus norvegicus [1]): 37% | Effect (Rattus norvegicus [2]): inactive

CCC[C@H]1CC[C@H](C(=O)CCC(=O)O)CC1
Effect (Rattus norvegicus [3]): inactive

CC(=O)CCC(=O)[C@H]1CC[C@H](C)CC1
Effect (Rattus norvegicus [4]): inactive | Effect (Rattus norvegicus [1]): 31% | Effect (Rattus norvegicus [5]): inactive | Effect (Rattus norvegicus [6]): 30%

CC1(C(=O)CCC(=O)O)CCCCC1
Effect (Rattus norvegicus [1]): 28% | Effect (Rattus norvegicus [2]): inactive

C[C@H]1CC[C@H](C(=O)CCC(=O)O)CC1
Effect (Rattus norvegicus [4]): inactive | Effect (Rattus norvegicus [1]): 65% | Effect (Rattus norvegicus [7]): 32% | Effect (Rattus norvegicus [8]): inactive | Effect (Rattus norvegicus [9]): 24% | Effect (Rattus norvegicus [6]): 41%

CC[C@H]1CC[C@H](C(=O)CCC(=O)O)CC1
Effect (Rattus norvegicus [3]): inactive

C[C@H]1CC[C@H](C(=O)OCC(=O)O)CC1
Effect (Rattus norvegicus [3]): inactive

C[C@H]1CC[C@H](S(=O)(=O)CCC(=O)O)CC1
Effect (Rattus norvegicus [3]): inactive

C[C@H]1CC[C@H](CCCC(=O)O)CC1
Effect (Rattus norvegicus [3]): inactive

O=C(O)CCC(=O)C1CCCCC1
Effect (Rattus norvegicus [4]): inactive | Effect (Rattus norvegicus [1]): 26% | Effect (Rattus norvegicus [5]): inactive | Effect (Rattus norvegicus [6]): 27%

CC1CCCCC1C(=O)CCC(=O)O (centres undefined)
Effect (Rattus norvegicus [3]): inactive

C[C@H]1CC[C@H](C(=O)CCC(N)=O)CC1
Effect (Rattus norvegicus [4]): inactive | Effect (Rattus norvegicus [1]): 47% | Effect (Rattus norvegicus [5]): inactive | Effect (Rattus norvegicus [6]): 27%

CC1(C)CCC(C(=O)CCC(=O)O)CC1
Effect (Rattus norvegicus [1]): 34% | Effect (Rattus norvegicus [2]): inactive

C[C@H]1CC[C@H](C(=O)CCCC(=O)O)CC1
Effect (Rattus norvegicus [3]): inactive

C[C@H]1CC[C@H](C(=O)NCC(=O)O)CC1
Effect (Rattus norvegicus [3]): inactive

C[C@H]1CC[C@H]([S+]([O-])CCC(=O)O)CC1 (some centres undefined)
Effect (Rattus norvegicus [3]): inactive

C[C@H]1CC[C@@H](C(=O)CCC(=O)O)CC1
Effect (Rattus norvegicus [4]): inactive | Effect (Rattus norvegicus [1]): 44% | Effect (Rattus norvegicus [5]): inactive | Effect (Rattus norvegicus [6]): 32%

O=C(O)CCC(=O)C1CCCCCC1
Effect (Rattus norvegicus [3]): inactive

O=C(O)CCC(=O)C1CCCC1
Effect (Rattus norvegicus [3]): inactive
